From ChEMBL document CHEMBL1152541, “Staurosporine tethered peptide ligands that target cAMP-dependent protein kinase (PKA): optimization and selectivity profiling” (Bioorg Med Chem, 2009)
*1 amine or outer side, *2 acyl side, *3 side chain or, on linkers, in order; H or OH if unused. Where a SMILES comes first, the peptide text is derived from it. Bridges are numbered along the chain shown (N, C = ends). [ ]: non-standard residue; d: D form. The star is where a group is joined. Staurosporine = CO[C@@H]1[C@H](N(C)*)C[C@H]2O[C@]1(C)n1c3ccccc3c3c4c(c5c6ccccc6n2c5c31)C(=O)NC4; Suc = O=C(CCC(=O)[*:2])[*:1]; Dap = NC[C@H](N)C(=O)O; βAla = NCCC(=O)O

Experiments:
[1] = molecular target: Proto-oncogene tyrosine-protein kinase receptor Ret (Homo sapiens) (UniProt P07949); test: Binding affinity to human RET at 500 nM by cell-based competition binding assay relative to control in presence of DTT
[2] = molecular target: Macrophage colony-stimulating factor 1 receptor (Homo sapiens) (UniProt P07333); test: Binding affinity to human CSF1R at 500 nM by cell-based competition binding assay relative to control in presence of DTT
Procedure, shortened: (§1)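 Commercial (Ambit) competitive kinase-binding panel of 90 kinases measured the binding profile. Run under reducing conditions of 7.5 mM DTT. Binding is expressed relative to control.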

[3] = molecular target: Serine/threonine-protein kinase pim-1 (Homo sapiens) (UniProt P11309); test: Ratio of compound to staurosporine binding affinity to human PIM1 in presence of DTT
[4] = molecular target: Aurora kinase B (Homo sapiens) (UniProt Q96GD4); test: Binding affinity to human aurora kinase B at 500 nM by cell-based competition binding assay relative to control in presence of DTT
[5] = molecular target: Cyclin-dependent kinase 9 (Homo sapiens) (UniProt P50750); test: Binding affinity to human CDK9 at 500 nM by cell-based competition binding assay relative to control in presence of DTT; procedure, shortened: as §1
[6] = tested on: Mast/stem cell growth factor receptor Kit (Homo sapiens), P10721 [V559D,T670I]; test: Binding affinity to human KIT V559D,T670I mutant at 500 nM by cell-based competition binding assay relative to control in presence of DTT
Procedure, shortened: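 Competition binding screen (Ambit) across a panel of 90 kinases, scoring test ligand displacement of each kinase's binding relative to control. The screen ran under reducing conditions with 7.5 mM DTT.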

[7] = molecular target: Receptor tyrosine-protein kinase erbB-2 (Homo sapiens) (UniProt P04626); test: Binding affinity to human ERBB2 at 500 nM by cell-based competition binding assay relative to control in presence of DTT; procedure, shortened: as §1
[8] = molecular target: T1, Serine/threonine-protein kinase Chk1 (Homo sapiens) (UniProt O14757); test: Binding affinity to human CHEK1 at 200 nM by cell-based competition binding assay relative to control in presence of DTT; procedure, shortened: as §1
T1 sequence (whole entry): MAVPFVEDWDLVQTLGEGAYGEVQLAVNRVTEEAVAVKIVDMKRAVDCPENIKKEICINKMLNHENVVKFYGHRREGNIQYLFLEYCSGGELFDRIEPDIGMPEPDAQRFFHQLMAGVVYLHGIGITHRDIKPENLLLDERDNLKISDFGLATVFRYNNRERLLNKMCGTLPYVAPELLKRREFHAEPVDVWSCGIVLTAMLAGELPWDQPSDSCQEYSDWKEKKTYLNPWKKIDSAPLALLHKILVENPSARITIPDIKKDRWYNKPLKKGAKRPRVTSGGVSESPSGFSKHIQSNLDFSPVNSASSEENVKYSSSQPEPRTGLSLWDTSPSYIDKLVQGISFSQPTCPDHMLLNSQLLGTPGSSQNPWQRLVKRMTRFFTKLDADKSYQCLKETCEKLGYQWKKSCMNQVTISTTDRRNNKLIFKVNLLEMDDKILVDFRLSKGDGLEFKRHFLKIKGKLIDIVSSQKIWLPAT

[9] = molecular target: Cyclin-dependent kinase 16 (Homo sapiens) (UniProt Q00536); test: Binding affinity to human PCTK1 at 200 nM by cell-based competition binding assay relative to control in presence of DTT
[10] = molecular target: Serine/threonine-protein kinase B-raf (Homo sapiens) (UniProt P15056); test: Binding affinity to human BRAF at 200 nM by cell-based competition binding assay relative to control in presence of DTT
Procedure, shortened: (§2)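 Kinase binding profiling ran on a commercial (Ambit) competitive binding screen against a panel of 90 kinases. The screen used reducing conditions with 7.5 mM DTT. To withstand the DTT, the bivalent ligand was tested as its amide isostere, with the disulfide replaced. A staurosporine derivative carrying a 3 β-alanine linker was run as the reference compound.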

[11] = molecular target: cAMP-dependent protein kinase catalytic subunit alpha (Homo sapiens) (UniProt P17612); test: Binding affinity to human PKACalpha at 200 nM by cell-based competition binding assay relative to control in presence of DTT
[12] = molecular target: Cyclin-dependent kinase 3 (Homo sapiens) (UniProt Q00526); test: Binding affinity to human CDK3 at 200 nM by cell-based competition binding assay relative to control in presence of DTT; procedure, shortened: as §2
[13] = molecular target: Hepatocyte growth factor receptor (Homo sapiens) (UniProt P08581); test: Binding affinity to human MET at 200 nM by cell-based competition binding assay relative to control in presence of DTT
[14] = molecular target: MAP kinase-interacting serine/threonine-protein kinase 1 (Homo sapiens) (UniProt Q9BUB5); test: Binding affinity to human MKNK1 at 200 nM by cell-based competition binding assay relative to control in presence of DTT
[15] = molecular target: T2, Activin receptor type-1B (Homo sapiens) (UniProt P36896); test: Binding affinity to human ACVR1B at 50 nM by cell-based competition binding assay relative to control in presence of DTT; procedure, shortened: as §2
T2 sequence (whole entry): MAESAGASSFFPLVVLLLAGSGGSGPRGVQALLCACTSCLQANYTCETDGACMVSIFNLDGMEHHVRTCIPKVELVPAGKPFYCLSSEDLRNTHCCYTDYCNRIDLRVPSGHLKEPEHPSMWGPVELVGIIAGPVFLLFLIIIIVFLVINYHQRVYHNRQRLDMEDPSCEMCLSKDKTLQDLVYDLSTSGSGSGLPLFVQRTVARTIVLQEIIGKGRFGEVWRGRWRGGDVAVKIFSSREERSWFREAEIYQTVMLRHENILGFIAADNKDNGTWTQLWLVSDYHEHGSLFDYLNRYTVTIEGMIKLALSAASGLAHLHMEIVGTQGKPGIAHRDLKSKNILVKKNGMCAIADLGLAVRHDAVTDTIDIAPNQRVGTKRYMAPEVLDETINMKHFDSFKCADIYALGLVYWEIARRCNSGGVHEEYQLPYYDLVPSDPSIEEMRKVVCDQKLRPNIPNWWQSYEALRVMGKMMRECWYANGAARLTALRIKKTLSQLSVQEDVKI

[16] = molecular target: Cyclin-dependent kinase 3 (Homo sapiens) (UniProt Q00526); test: Binding affinity to human CDK3 at 50 nM by cell-based competition binding assay relative to control in presence of DTT; procedure, shortened: as §2
[17] = molecular target: Proto-oncogene tyrosine-protein kinase receptor Ret (Homo sapiens) (UniProt P07949); test: Binding affinity to human RET at 50 nM by cell-based competition binding assay relative to control in presence of DTT
[18] = molecular target: Fibroblast growth factor receptor 3 (Homo sapiens) (UniProt P22607); test: Binding affinity to human FGFR3 at 50 nM by cell-based competition binding assay relative to control in presence of DTT; procedure, shortened: as §1
[19] = molecular target: Serine/threonine-protein kinase pim-1 (Homo sapiens) (UniProt P11309); test: Binding affinity to human PIM1 at 50 nM by cell-based competition binding assay relative to control in presence of DTT

CO[C@@H]1[C@H](N(C)C(=O)CCC(=O)NCCC(=O)NCCC(=O)NCCC(N)=O)C[C@H]2O[C@]1(C)n1c3ccccc3c3c4c(c5c6ccccc6n2c5c31)C(=O)NC4
Activity [1]: 5.6%
Activity [2]: 22%
Selectivity ratio [3]: 31
Activity [4]: 0%
Activity [5]: 92%
Activity [6]: 4.8%
Activity [7]: 95%

CO[C@@H]1[C@H](N(C)C(=O)CCC(=O)NCCC(=O)NCCC(=O)NCCC(=O)NCCC(=O)NCCC(=O)NCCC(=O)NCCC(=O)N[C@H]2CSSC[C@@H](C(=O)NCC(N)=O)NC(=O)CNC(=O)[C@H](Cc3ccccc3)NC(=O)[C@H](C(C)C)NC(=O)[C@H](CCCNC(=N)N)NC(=O)[C@H](Cc3ccccc3)NC(=O)[C@H](C(C)C)NC2=O)C[C@H]2O[C@]1(C)n1c3ccccc3c3c4c(c5c6ccccc6n2c5c31)C(=O)NC4 ({Staurosporine-Suc-βAla-βAla-βAla-βAla-βAla-βAla-βAla}-CVFRVFGCG-NH2; disulfide 1-8)
Activity [8]: 60%
Activity [9]: 94%
Activity [10]: 100%
Activity [11]: 19%
Activity [12]: 100%
Activity [13]: 77%
Activity [14]: 96%

CO[C@@H]1[C@H](N(C)C(=O)CCC(=O)NCCC(=O)NCCC(=O)NCCC(=O)NCCC(=O)NCCC(=O)NCCC(=O)NCCC(=O)N[C@H]2CNC(=O)C[C@@H](C(N)=O)NC(=O)CNC(=O)[C@H](Cc3ccccc3)NC(=O)[C@H](C(C)C)NC(=O)[C@H](CCCNC(=N)N)NC(=O)[C@H](Cc3ccccc3)NC(=O)[C@H](C(C)C)NC2=O)C[C@H]2O[C@]1(C)n1c3ccccc3c3c4c(c5c6ccccc6n2c5c31)C(=O)NC4 ({Staurosporine-Suc-βAla-βAla-βAla-βAla-βAla-βAla-βAla}-[Dap]VFRVFGD-NH2; lactam 1-8)
Activity [15]: 100%
Activity [16]: 100%
Activity [17]: 94%
Activity [18]: 100%
Activity [19]: 79%
